In the library only some 3.5% were active in any assay of this set; here they are far more common.
MrgX1 antagonist: human MrgX1 receptor antagonism, primary screen; Q96LB2; MRGX1-HEK293 calcium flux, Fluo-4, BAM8-22 antagonism; hits give low values; B-score at 10 µM; AID 588676; 310,000 tested, 1.3% active;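 active = calcium-response B-score plate-corrected more than 3 library SD below zero, starting fluorescence within 5 deviations, no agonist response on first addition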;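 also: peak minus trough fluorescence over baseline after final BAM8-22 challenge near maximal dose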
MrgX1 agonist: activates human MrgX1 receptor signaling | 310,000 tested, 0.44% active | MrgX1-HEK293 cells, Fluo-4 calcium fluorescence, agonist mode; hits give high values | B-score at 10 µM | AID 588627;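 active = calcium response B-score plate-corrected fluorescence ratio at least 3 library SD, with starting fluorescence B-score inside 5 SD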
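System: HEK293 cells stably expressing human MrgX1 receptor; Dosing: test compound in the initial addition of three; Schedule: overnight plating, then 30 min 37 °C plus 30 min room-temperature dye loading; Detection: kinetic calcium dye fluorescence, Fluo-4 NW; Controls: per-plate positive and negative controls for Z′ factor.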
RGS4 act: potentiators or activators of RGS4. HEK293 M3R/inducible RGS4, carbachol calcium flux Fluo4; hits give low values. B-score at 10 µM. 310,000 tested, 0.92% active. AID 463111;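 active = B-score of the integrated calcium signal more than 4 SD below the library mean, with starting fluorescence not abnormally high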;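 also: negative B-score means reduced calcium response which marks RGS4 activation or potentiation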
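Material: Inducible-RGS4 HEK293 cells carrying M3 receptor; also added: carbachol at ECmax as muscarinic agonist stimulus; incubation: compound preincubation 20 min at room temperature before agonist; signal: Fluo4-AM (2 µM) calcium-flux fluorescence, kinetic read; measure: integrated calcium ratio converted to B score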
MrgX1 allo act: human MrgX1 positive allosteric modulation, primary screen | Q96LB2 | MrgX1-HEK293, Fluo-4 calcium flux, FDSS; hits give high values | B-score at 10 µM | 310,000 tested, 0.63% active | AID 588675;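 active = plate-corrected calcium response at least 3 library SD above typical, normal starting fluorescence, not activating the receptor alone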;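 also: compound read alongside a low EC10 to EC30 dose of BAM8-22 agonist; peak minus trough fluorescence over baseline measured at the second addition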
RGS4 inh: inhibitors of human RGS4 | AID 463165 | 310,000 tested, 0.45% active | HEK293 M3R/RGS4 inducible, Fluo-4 calcium flux; hits give high values; triggered by carbachol at its EC20 | B-score at 10 µM | P49798;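 active = B-score, a plate-corrected calcium signal, over three deviations above library mean, with baseline fluorescence within five deviations of library mean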;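 also: RGS4 expression induced by doxycycline in cells with stable M3 receptor; B-score is computed from the integrated fluorescence ratio over baseline after carbachol; higher B-score means a larger calcium signal and so more RGS4 inhibition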
Target sequence (P49798 whole entry, looked up): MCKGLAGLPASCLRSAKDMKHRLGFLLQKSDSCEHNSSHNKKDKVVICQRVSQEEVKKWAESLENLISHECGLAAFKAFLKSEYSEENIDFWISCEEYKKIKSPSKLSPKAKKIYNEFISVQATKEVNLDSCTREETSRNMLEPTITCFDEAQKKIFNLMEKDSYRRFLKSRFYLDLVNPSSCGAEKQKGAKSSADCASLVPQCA
RGS4 block valid: validation of RGS4 inhibitors; shares compounds with RGS4 inh; HEK293 M3R/RGS4, carbachol calcium Fluo-4 fluorescence; carbachol added at its EC20; 0 = buffer wells, 100 = carbachol control; calcium response, % at 10 µM; 1,700 tested, 65% active;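 active = duplicate-averaged calcium response above the buffer-only control mean plus 5 SD of those controls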;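 also: integrated fluorescence ratio F max minus min over baseline F0; higher response in RGS4-induced cells means RGS4 inhibition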
RGS4 uninduced: counter-screen for RGS4 inhibitors: effect in non-induced cells; 1,900 tested, 20% active; activity (percent), % at 10 µM; shares compounds with RGS4 inh; HEK293 M3R non-induced, carbachol calcium Fluo-4; submaximal (EC20) carbachol stimulus; buffer wells 0%, carbachol control wells 100%; call rule not given here;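 also: RGS4 induction absent so cells express M3R without RGS4; higher means more calcium signal and flags a non-specific hit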
M3R basal Ca ctr: signal in non-induced cells without carbachol, RGS4 inhibitor counter-screen | shares compounds with RGS4 inh | calcium response (agonist-mode artifact), % at 10 µM | 1,900 tested, 22% active | HEK293 M3R/RGS4 non-induced, Fluo-4 calcium, no carbachol; normalised: buffer wells 0%, carbachol wells 100%;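 active = duplicate-averaged calcium rise in uninduced cells above buffer wells' mean plus 5 SD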
Numbers without * were called inactive; i = inactive; x = no result shown.

SMILES | MrgX1 antagonist | MrgX1 agonist | RGS4 act | MrgX1 allo act | RGS4 inh | RGS4 block valid | RGS4 uninduced | M3R basal Ca ctr
Cc1c(N=NC2=C(O)CC(C)(C)CC2=O)cc2c(c1[N+](=O)[O-])C(C)(C)CC2(C)C | i | i | i | i | 7.39* | 28.5%* | i | i
O=C(NCc1ccc(Cl)cc1)C1CCN(S(=O)(=O)c2cc([N+](=O)[O-])ccc2Cl)CC1 | i | i | i | i | i | x | x | x
CCC(NS(=O)(=O)c1ccc(C)cc1)C(=O)N1CCOCCOCCOCCOCC1 (stereo not given) | i | i | i | i | i | x | x | x
N#CC1=C(N)Oc2c(oc(CO)cc2=O)C1c1ccsc1 (stereo not given) | i | i | i | i | i | x | x | x
Cc1cccc(C2c3[nH]c4ccccc4c3CCN2C(=O)Cc2n[nH]c(C)n2)n1 (stereo not given) | i | i | i | i | i | x | i | i
Cc1nnc(SCc2nc(N)nc(Nc3ccccc3)n2)s1 | i | i | i | i | 5.42* | 13.5%* | i | i
CCc1ccc(NC(=O)c2ccccc2Br)cc1 | i | i | i | i | i | x | x | x
c1cn2c(NC3CCCCC3)c(-c3ccc(SC4CCCCC4)cc3)nc2cn1 | i | i | i | i | i | x | x | x
CCc1ccc(N2CC(C(=O)N/N=C/c3cc([N+](=O)[O-])ccc3O)CC2=O)cc1 (stereo not given) | i | i | i | i | i | x | 57.0%* | i
CCOC(=O)[C@@H]1[C@H]2COc3cc(OC)ccc3[C@@H]2N2C(=O)N(c3ccc(C)cc3)C(=O)[C@@]12C | i | i | i | i | i | x | x | x
Oc1[nH]c2ccc(Br)cc2c1N=NC(=S)Nc1ccc(F)cc1 | i | i | i | i | 7.28* | 11.5%* | i | i
COc1cc(NS(=O)(=O)c2ccc(Nc3nc(-c4ccccc4)cs3)cc2)nc(OC)n1 | i | i | i | i | 7.96* | 18.5%* | i | i
COc1ccc(N2CC(C(=O)N3CCN(c4ccccc4F)CC3)CC2=O)cc1 (stereo not given) | i | i | i | i | i | x | x | x
O=C(CSC1=NS(=O)(=O)c2ccccc21)Nc1ccccc1 | i | i | i | i | 9.38* | 25.0%* | i | i
CCCCCN1CC(=O)N2[C@@H](Cc3c([nH]c4ccccc34)C2(C)C)C1=O | i | i | i | i | i | x | x | x
Cc1ncc(CO)c(/C=N/NC(=O)c2cc3c(s2)CCCC3)c1O | i | i | i | i | 7.17* | 101.5%* | 77.5%* | 35.0%*
COc1ccc(C2CC(c3cccs3)=NN2S(=O)(=O)c2ccc(C)cc2)cc1 (stereo not given) | i | i | i | i | 6.22* | 17.0%* | i | i
CCOc1cccc(-c2c(C(=O)N/N=C/c3ccc(Br)cc3)nnn2-c2nonc2N)c1 | i | i | i | i | 19.1* | 37.5%* | 57.0%* | i
CN(C(=O)CSc1nnc(-c2ccccc2F)o1)c1ccccc1 | i | i | i | i | i | x | x | x
O=C1NC(c2ccc(-c3ccccc3[N+](=O)[O-])o2)C(C(=O)c2ccccc2)C(O)(C(F)(F)F)N1 (stereo not given) | i | i | i | i | i | i | i | i

From PubChem BioAssay
